The target in test [1] is Sodium- and chloride-dependent betaine transporter (Homo sapiens, UniProt P48065, C382T). In words: Inhibition of human BGT1 C382T mutant expressed in tsA201 cells assessed as reduction in [3H]GABA uptake after 3 mins by scintillation counting method. The class given is cell-based. An outline of the steps: (§1)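 Site-directed mutant transporters transiently transfected (PolyFect) into tsA201 cells, plated and used about 24 h later. Cells were washed with HBSS containing 20 mM HEPES, 1 mM CaCl2 and 1 mM MgCl2, pH 7.4. IC50 was taken from variable-slope sigmoidal fits. Triplicates, at least three independent experiments.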

Test [2] concerns the target Sodium- and chloride-dependent betaine transporter (Homo sapiens, UniProt P48065, Q378P). In words: Inhibition of human BGT1 Q378P mutant expressed in tsA201 cells assessed as reduction in [3H]GABA uptake after 3 mins by scintillation counting method. In kind it is cell-based. Put shortly:
as §1

Test [3] has as its target Sodium- and chloride-dependent betaine transporter (Homo sapiens, UniProt P48065, S353A). In words: Inhibition of human BGT1 S353A mutant expressed in tsA201 cells assessed as reduction in [3H]GABA uptake after 3 mins by scintillation counting method. In kind it is cell-based. An outline of the steps: as §1
The target in test [4] is Sodium- and chloride-dependent betaine transporter (Homo sapiens, UniProt P48065, I340V). In words: Inhibition of human BGT1 I340V mutant expressed in tsA201 cells assessed as reduction in [3H]GABA uptake after 3 mins by scintillation counting method. The class given is cell-based. Put shortly: as §1
Test [5] concerns the target Histamine H1 receptor (Homo sapiens) (UniProt P35367). In words: Displacement of [3H]pyrilamine from human histamine H1 receptor expressed in HEK cell membranes at 10 uM after 90 mins by scintillation counting method. A general note: In a radioligand displacement assay an active substance lowers the binding of a labelled ligand.
The target of test [6] is 5-hydroxytryptamine receptor 1D (Homo sapiens) (UniProt P28221). In words: Displacement of [3H]GR125743 from human 5-HT1D receptor expressed in HEKT cell membranes at 10 uM after 90 mins by scintillation counting method.
In test [7] the target is Sodium- and chloride-dependent betaine transporter (Homo sapiens, UniProt P48065, F295Y). In words: Inhibition of human BGT1 F295Y mutant expressed in tsA201 cells assessed as reduction in [3H]GABA uptake after 3 mins by scintillation counting method. The class given is cell-based. An outline of the steps:
as §1

Test [8] addresses Sodium- and chloride-dependent betaine transporter (Homo sapiens, UniProt P48065, V336A). In words: Inhibition of human BGT1 V336A mutant expressed in tsA201 cells assessed as reduction in [3H]GABA uptake after 3 mins by scintillation counting method. The class given is cell-based. An outline of the steps:
as §1

Test [9] deals with Sodium- and chloride-dependent betaine transporter (Homo sapiens, UniProt P48065, F324C). In words: Inhibition of human BGT1 F324C mutant expressed in tsA201 cells assessed as reduction in [3H]GABA uptake after 3 mins by scintillation counting method. The class given is cell-based. Put shortly: as §1
Test [10] deals with Sodium- and chloride-dependent betaine transporter (Homo sapiens, UniProt P48065, K317R). In words: Inhibition of human BGT1 K317R mutant expressed in tsA201 cells assessed as reduction in [3H]GABA uptake after 3 mins by scintillation counting method. The class given is cell-based. An outline of the steps:
as §1

Test [11] deals with Sodium- and chloride-dependent betaine transporter (Homo sapiens, UniProt P48065, V337I). In words: Inhibition of human BGT1 V337I mutant expressed in tsA201 cells assessed as reduction in [3H]GABA uptake after 3 mins by scintillation counting method. The class given is cell-based. Put shortly: as §1
For test [12], the target named is Sodium- and chloride-dependent betaine transporter (Homo sapiens, UniProt P48065). In words: Inhibition of human BGT1/human GAT3 chimera C expresses in tsA201 cells assessed as reduction in [3H]GABA uptake after 3 mins by scintillation counting method. In kind it is cell-based. An outline of the steps: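 BGT1/GAT3 chimeric constructs transiently expressed in tsA201 cells. After about 24 h, cells were washed in HEPES-buffered HBSS (1 mM CaCl2, 1 mM MgCl2, pH 7.4). IC50 came from variable-slope sigmoidal regression. Triplicates, at least two independent experiments.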

The target in test [13] is Sodium- and chloride-dependent betaine transporter (Homo sapiens, UniProt P48065, A321M). In words: Inhibition of human BGT1 A321M mutant expressed in tsA201 cells assessed as reduction in [3H]GABA uptake after 3 mins by scintillation counting method. In kind it is cell-based. An outline of the steps:
as §1

The values that follow come from ChEMBL document CHEMBL4028872, “Structure-Activity Relationship, Pharmacological Characterization, and Molecular Modeling of Noncompetitive Inhibitors of the Betaine/γ-Aminobutyric Acid Transporter 1 (BGT1)” (J Med Chem, 2017).

Each structure is given as a SMILES string. Active and inactive are the calls of the source. No cut-off for these calls is given here.

Sodium- and chloride-dependent betaine transporter (Homo sapiens, UniProt P48065, V337I), sequence (P48065 whole entry V337I): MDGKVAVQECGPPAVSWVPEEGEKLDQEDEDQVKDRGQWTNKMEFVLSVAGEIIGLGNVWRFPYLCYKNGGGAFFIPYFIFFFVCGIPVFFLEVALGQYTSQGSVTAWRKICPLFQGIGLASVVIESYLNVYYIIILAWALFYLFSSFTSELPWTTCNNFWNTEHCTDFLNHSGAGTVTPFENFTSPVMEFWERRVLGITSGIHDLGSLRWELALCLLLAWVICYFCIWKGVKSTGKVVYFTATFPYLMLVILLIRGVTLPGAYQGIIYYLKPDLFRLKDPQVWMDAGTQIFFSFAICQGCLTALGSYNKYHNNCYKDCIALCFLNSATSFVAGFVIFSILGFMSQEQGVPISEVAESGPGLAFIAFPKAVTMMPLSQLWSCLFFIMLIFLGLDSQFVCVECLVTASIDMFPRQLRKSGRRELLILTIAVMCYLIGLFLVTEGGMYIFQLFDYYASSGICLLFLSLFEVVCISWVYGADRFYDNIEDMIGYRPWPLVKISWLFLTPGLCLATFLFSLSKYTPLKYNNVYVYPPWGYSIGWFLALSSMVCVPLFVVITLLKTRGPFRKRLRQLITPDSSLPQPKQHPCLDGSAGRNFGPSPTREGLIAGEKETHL
Sodium- and chloride-dependent betaine transporter (Homo sapiens, UniProt P48065, V336A), sequence (P48065 whole entry V336A): as the sequence (P48065 whole entry V337I) above, with V336A, I337V counted along it
Sodium- and chloride-dependent betaine transporter (Homo sapiens, UniProt P48065, I340V), sequence (P48065 whole entry I340V): as the sequence (P48065 whole entry V337I) above, with I337V, I340V counted along it
Sodium- and chloride-dependent betaine transporter (Homo sapiens, UniProt P48065), sequence (P48065 whole entry, looked up): as the sequence (P48065 whole entry V337I) above, with I337V counted along it
Sodium- and chloride-dependent betaine transporter (Homo sapiens, UniProt P48065, F295Y), sequence (P48065 whole entry F295Y): as the sequence (P48065 whole entry V337I) above, with F295Y, I337V counted along it
Sodium- and chloride-dependent betaine transporter (Homo sapiens, UniProt P48065, Q378P), sequence (P48065 whole entry Q378P): as the sequence (P48065 whole entry V337I) above, with I337V, Q378P counted along it
Sodium- and chloride-dependent betaine transporter (Homo sapiens, UniProt P48065, C382T), sequence (P48065 whole entry C382T): as the sequence (P48065 whole entry V337I) above, with I337V, C382T counted along it
Histamine H1 receptor (Homo sapiens), sequence (P35367 whole entry): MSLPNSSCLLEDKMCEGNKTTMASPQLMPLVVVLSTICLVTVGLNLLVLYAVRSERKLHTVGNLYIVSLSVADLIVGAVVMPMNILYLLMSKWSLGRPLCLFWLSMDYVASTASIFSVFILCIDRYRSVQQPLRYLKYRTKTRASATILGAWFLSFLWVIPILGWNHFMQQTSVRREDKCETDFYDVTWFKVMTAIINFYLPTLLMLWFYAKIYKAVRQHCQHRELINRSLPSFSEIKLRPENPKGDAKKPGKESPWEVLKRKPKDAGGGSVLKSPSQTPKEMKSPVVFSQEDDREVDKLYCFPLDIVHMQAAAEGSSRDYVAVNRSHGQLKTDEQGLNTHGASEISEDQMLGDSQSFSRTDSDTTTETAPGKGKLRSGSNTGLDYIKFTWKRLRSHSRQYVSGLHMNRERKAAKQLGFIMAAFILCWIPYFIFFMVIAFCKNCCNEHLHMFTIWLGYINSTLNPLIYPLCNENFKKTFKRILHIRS
Sodium- and chloride-dependent betaine transporter (Homo sapiens, UniProt P48065, A321M), sequence (P48065 whole entry A321M): as the sequence (P48065 whole entry V337I) above, with A321M, I337V counted along it
Sodium- and chloride-dependent betaine transporter (Homo sapiens, UniProt P48065, F324C), sequence (P48065 whole entry F324C): as the sequence (P48065 whole entry V337I) above, with F324C, I337V counted along it
5-hydroxytryptamine receptor 1D (Homo sapiens), sequence (P28221 whole entry): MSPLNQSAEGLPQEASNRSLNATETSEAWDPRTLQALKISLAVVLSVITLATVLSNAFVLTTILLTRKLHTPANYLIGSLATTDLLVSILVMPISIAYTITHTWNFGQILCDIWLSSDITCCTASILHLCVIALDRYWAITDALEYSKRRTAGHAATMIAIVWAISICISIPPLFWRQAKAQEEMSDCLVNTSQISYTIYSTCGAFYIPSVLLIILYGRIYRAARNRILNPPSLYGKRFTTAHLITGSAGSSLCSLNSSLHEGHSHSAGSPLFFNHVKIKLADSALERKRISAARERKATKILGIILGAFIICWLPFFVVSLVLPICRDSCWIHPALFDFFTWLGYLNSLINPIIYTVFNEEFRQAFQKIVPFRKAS
Sodium- and chloride-dependent betaine transporter (Homo sapiens, UniProt P48065, K317R), sequence (P48065 whole entry K317R): as the sequence (P48065 whole entry V337I) above, with K317R, I337V counted along it
Sodium- and chloride-dependent betaine transporter (Homo sapiens, UniProt P48065, S353A), sequence (P48065 whole entry S353A): as the sequence (P48065 whole entry V337I) above, with I337V, S353A counted along it

The term pIC50 denotes −log10 of the IC50, conventionally taken in molar units. For `O=C(NC1CCN(Cc2ccccc2)CC1)c1ccc(Cl)cc1Cl`, the IC50 in test [1] is 15 µM; in [2], 14 µM; in test [3], 17 µM; in [4] (read-out: IC50), 8 µM; in [4] (read-out: pIC50 (converted)) it was 5.89 µM; in test [7] (read-out: IC50) it was 5 µM. Also, the IC50 in [7] (read-out: pIC50 (converted)) was 4.07 µM; in [8] (read-out: IC50), 2 µM; in test [8] (read-out: pIC50 (converted)), 1.66 µM; in test [9], 6 µM; in test [10], 13 µM; in test [11] (read-out: IC50), 6 µM. Further, the IC50 in test [11] (read-out: pIC50 (converted)) is 4.9 µM; in test [12], 58 µM; in test [13] it was 5 µM. Also, the inhibition result in [5] and in test [6] was “Active” each time. Also, the pIC50 in [12] is on record as 4.6.
